ChEMBL document CHEMBL2177066, “Opioid activity profiles of oversimplified peptides lacking in the protonable N-terminus” (J Med Chem, 2012)
Where a SMILES comes first, the peptide text is derived from it. [ ]: non-standard residue; d: D form.

Tests used:
[1] = biological target: Kappa-type opioid receptor (Homo sapiens, UniProt P41145); experiment: Displacement of [3H]U69,593 from human KOR expressed in HEK293 cells after 90 mins by liquid scintillation counting; type: cell-based
How it was run: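 Membranes from HEK-293 cells expressing human KOR incubated 90 min at 25 °C in 100 mM Tris-HCl with 0.3% BSA, with [3H]U69,593 at 2 nM. Nonspecific binding defined with 10 μM U50,488. Filtered on polyethylenimine-presoaked GF/C filters, washed with ice-cold 50 mM Tris-HCl pH 7.4, then scintillation counted. Run in triplicate, ≥3 experiments. Ki from IC50 by Cheng–Prusoff.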

Mu-type opioid receptor [2] = biological target: T1, Mu-type opioid receptor (Homo sapiens, UniProt P35372); experiment: biochemical
T1 sequence (P35372 whole entry): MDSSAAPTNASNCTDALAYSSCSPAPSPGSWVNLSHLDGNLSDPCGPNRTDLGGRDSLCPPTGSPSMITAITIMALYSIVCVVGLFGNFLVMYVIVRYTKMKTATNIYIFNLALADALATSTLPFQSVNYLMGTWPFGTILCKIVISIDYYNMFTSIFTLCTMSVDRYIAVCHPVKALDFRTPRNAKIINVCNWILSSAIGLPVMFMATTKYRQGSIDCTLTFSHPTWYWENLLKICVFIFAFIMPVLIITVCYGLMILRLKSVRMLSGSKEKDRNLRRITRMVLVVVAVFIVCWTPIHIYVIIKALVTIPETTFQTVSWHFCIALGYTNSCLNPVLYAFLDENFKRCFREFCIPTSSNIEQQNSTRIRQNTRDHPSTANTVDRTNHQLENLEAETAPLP

[3] = biological target: Delta-type opioid receptor (Homo sapiens, UniProt P41143); experiment: Displacement of [3H]diprenorphine from human DOR expressed in HEK293 cells after 90 mins by liquid scintillation counting; type: cell-based
Sequence of Delta-type opioid receptor (P41143 whole entry): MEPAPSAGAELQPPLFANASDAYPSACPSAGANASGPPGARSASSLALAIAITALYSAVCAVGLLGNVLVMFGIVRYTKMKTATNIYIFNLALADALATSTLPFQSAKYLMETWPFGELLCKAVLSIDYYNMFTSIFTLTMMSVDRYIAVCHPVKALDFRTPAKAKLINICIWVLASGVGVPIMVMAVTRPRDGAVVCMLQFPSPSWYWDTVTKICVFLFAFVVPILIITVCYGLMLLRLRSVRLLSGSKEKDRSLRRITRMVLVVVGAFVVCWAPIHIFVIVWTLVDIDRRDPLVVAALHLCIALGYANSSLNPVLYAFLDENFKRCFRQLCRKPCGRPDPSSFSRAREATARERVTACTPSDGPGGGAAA

Mu-type opioid receptor [4] = biological target: T1, Mu-type opioid receptor; type: functional, cell-based, HEK293
Mu-type opioid receptor [5] = biological target: T1, Mu-type opioid receptor; experiment: Partial agonist activity at human MOR expressed in HEK293 cells assessed as inhibition of forskolin-induced cAMP accumulation after 15 mins by cAMP EIA; type: functional, cell-based
How it was run: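 Whole HEK-293 cells stably expressing MOR, grown in MEM/10% FBS and plated at 85–95% confluence. Cells washed, placed in serum-free medium with 0.5 mM IBMX, and given 10 μM forskolin ± compound (0.01 nM–100 μM) for 15 min at 37 °C. Lysed in 0.1 N HCl; cAMP in supernatant measured by EIA. Triplicates averaged for IC50 and Emax (% vehicle), 5–6 independent experiments.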

Sequence of Kappa-type opioid receptor (P41145 whole entry): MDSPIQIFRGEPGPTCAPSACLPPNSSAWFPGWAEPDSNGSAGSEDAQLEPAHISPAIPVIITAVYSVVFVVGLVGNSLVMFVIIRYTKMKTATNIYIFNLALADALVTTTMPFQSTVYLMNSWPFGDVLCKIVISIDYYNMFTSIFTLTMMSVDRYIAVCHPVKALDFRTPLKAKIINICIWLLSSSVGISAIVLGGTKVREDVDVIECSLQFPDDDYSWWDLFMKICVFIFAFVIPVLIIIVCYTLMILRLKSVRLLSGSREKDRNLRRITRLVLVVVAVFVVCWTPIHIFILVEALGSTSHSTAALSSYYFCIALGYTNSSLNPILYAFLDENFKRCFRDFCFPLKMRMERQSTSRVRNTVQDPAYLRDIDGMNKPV

SMILES | Ki [1] [µM] | Ki (Mu-type opioid receptor [2]) [µM] | Ki [3] [µM] | IC50 (Mu-type opioid receptor [5]) [µM] | IC50 (Mu-type opioid receptor [4]) [µM]
CC(=O)N[C@H](Cc1cnc[nH]1)C(=O)N[C@@H](Cc1ccccc1)C(=O)NCC(N)=O | > 100 | > 100 | > 100 |  | 
NC(=O)[C@H]1CC(=O)NCCC(=O)N[C@H](Cc2c[nH]c3ccccc23)C(=O)N[C@@H](Cc2ccccc2)C(=O)N1 | > 100 | 0.0059 | > 100 |  | 0.037
CC(=O)N[C@@H](Cc1c[nH]c2ccccc12)C(=O)N[C@@H](Cc1ccccc1)C(=O)NCC(N)=O (Ac-Trp-Phe-Gly-NH2) | 33 | 74 | 0.0121 |  | 
CC(=O)N[C@H](Cc1c[nH]c2ccccc12)C(=O)N[C@@H](Cc1ccccc1)C(=O)NCC(N)=O (Ac-[dW]-Phe-Gly-NH2) | > 100 | 0.0056 | > 100 | 0.2 | 
CC(=O)N[C@H](Cc1c[nH]c2ccccc12)C(=O)N[C@@H](Cc1ccccc1)C(N)=O (Ac-[dW]-Phe-NH2) | > 100 | 0.0155 | 0.024 |  | > 100

Second part, led by results:

Ki [1] [µM] | Ki (Mu-type opioid receptor [2]) [µM] | Ki [3] [µM] | IC50 (Mu-type opioid receptor [5]) [µM] | SMILES | IC50 (Mu-type opioid receptor [4]) [µM]
> 100 | > 100 | > 100 |  | CC(=O)N[C@H](Cc1cnc[nH]1)C(=O)N[C@@H](Cc1ccccc1)C(N)=O | 
> 100 | > 100 | > 100 |  | CC(=O)N[C@H](CCCCN)C(=O)N[C@@H](Cc1ccccc1)C(N)=O | 
> 100 | > 100 | > 100 |  | CC(=O)N[C@H](CCCCN)C(=O)N[C@@H](Cc1ccccc1)C(=O)NCC(N)=O | 
> 100 | > 100 | > 100 |  | CC(=O)N[C@H](CCCNC(=N)N)C(=O)N[C@@H](Cc1ccccc1)C(N)=O | 
> 100 | > 100 | > 100 |  | CC(=O)N[C@H](CCCNC(=N)N)C(=O)N[C@@H](Cc1ccccc1)C(=O)NCC(N)=O | 
